According to PubChem BioAssay:
Active and inactive are the calls of the source.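 Rule for the calls, unless noted: active = viability at or under a set limit in both replicates, limit being median viability minus 3 SD (cut at about 48% in these data, passing the limit was not always enough); inconclusive = at or under the limit in just one replicate; inactive = at or above the limit in both replicates.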 Peptide text beside a SMILES is read from it. * marks the point of attachment. Boc = CC(C)(C)OC(=O)*

Columns and labels:
[1] = reduced viability of SK-BR-3 breast cancer cells – cell-based, 24 h, human, pilot screen (AID 572;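 active = viability at or below 10% of carrier control in both of two separate runs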;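 note: compound exposure lasted between 18 and 24 h rather than exactly 24 h; 100% = carrier-treated control wells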); settings: SK-BR-3 viability, CellTiter-Glo luminescence, at 10 µM, stronger effect = lower value
[2] = HUVEC growth inhibition – cell-based, human, primary screen (AID 575;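 active = viability at or below 30% in both replicate assays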;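 note: 100% = median of untreated cell wells with 0.1% DMSO on each plate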); settings: HUVEC proliferation, CellTiter-Glo luminescence, 72 h; at 10 µM; stronger effect = lower value
In short: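 Assay system: primary human umbilical vein endothelial cells / Buffer or medium: endothelial basal medium with 2% FBS plus growth supplements / Compound dosing: one dose, 10 µM final, 0.1% DMSO / Timing: 72 h treatment at 37 °C / Signal: CTG luminescence / Benchmarks: 32 DMSO-only cell-control wells (high), 32 MePR drug-control wells (low) per plate / Plate: collagen-coated 384-well format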

[3] = H69AR cell proliferation blockers – human, duplicate replicates, primary screen (AID 580); settings: H69AR lung tumor cells viability, ATP luminescence, 72 h; at 10 µM; stronger effect = lower value;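 note: 100% = mean luminescence of untreated wells and 0% = no signal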
[4] = MRP1 drug-resistance reversers in H69AR cells – cell-based, doxorubicin co-treatment, pilot screen (AID 601;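 active = viability loss from added drug above about 55%, and viability with drug at most 40%, in both replicates, limit read from the data, passing the limit was not always enough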); settings: CellTiter-Glo, 72 h, at 10 µM; for differential viability (reversal): stronger effect = higher value
[5] = yeast transport mutant growth inhibition pilot in 384-well plates, post-Golgi transport modulator project (AID 636; in the data active = inhibition above about 31%); settings: absorbance 615 nm, about 18 h, stronger effect = higher value
[6] = growth suppression of yeast trafficking mutant, preliminary HTS, modulators of trafficking downstream of Golgi apparatus project, 1536-format plate, OD 615 nm (AID 637; in the data active = inhibition above about 30%); settings: yeast transport mutant growth, absorbance 615 nm, 18 h; stronger effect = higher value
[7] = H69AR cells + 2 uM doxorubicin, measured here: viability with 2 uM doxorubicin, stronger effect = lower value
[8] = H69AR cells, compound alone cytotoxicity

Row | Structure (SMILES) | viability [1] | viability [2] | viability [3] | differential viability (reversal) ([4]; H69AR cells + 2 uM doxorubicin) | viability [4, 7] [%] | viability [4, 8] [%] | inhibition [5] | inhibition [6]
1 | COc1ccc(-c2cc3ccc(OCc4nn[nH]n4)cc3oc2=O)cc1 | 104% (inactive) | 99.2% (inactive) | 102% (inactive) | 14.1% (inactive) | 87.5 | 102 | -6.58% (inactive) | 1.29% (inactive)
2 | C=CCn1c(SCC(=O)Nc2ccccc2OC)nnc1-c1ccccn1 | 84% (inactive) | 92.4% (inactive) | 27.6% (active) | -38.3% (inactive) | 65.9 | 27.6 | -3.78% (inactive) | -4.36% (inactive)
3 | CCOc1ccccc1C(=O)Nn1c(C2CCC2)nc2ccccc2c1=O | 91% (inactive) | 91.1% (inactive) | 93.7% (inactive) | -18% (inactive) | 112 | 93.7 | -4.11% (inactive) | 2.55% (inactive)
4 | CS(=O)(=O)N(CC(=O)NCCSCc1cccc(Cl)c1)c1ccc2c(c1)OCO2 | 94% (inactive) | 97.9% (inactive) | 93.4% (inactive) | -4.33% (inactive) | 97.8 | 93.4 | -2.21% (inactive) | -2.62% (inactive)
5 | Cc1cc(=O)oc2cc(OCC(=O)OCC(=O)N3CCc4ccccc43)ccc12 | 103% (inactive) | 101% (inactive) | 93.2% (inactive) | -2.07% (inactive) | 95.3 | 93.2 | -8.38% (inactive) | -4.55% (inactive)
6 | c1ccc2c(SCc3cn4cccnc4n3)ncnc2c1 | 108% (inactive) | 99.9% (inactive) | 88.4% (inactive) | 10.4% (inactive) | 78 | 88.4 | -4.8% (inactive) | -3.82% (inactive)
7 | CC1(C)CC(=O)C=C(NC2CCS(=O)(=O)C2)C1 (stereo unspecified) | 97% (inactive) | 107% (inactive) | 91.3% (inactive) | -0.825% (inactive) | 92.2 | 91.3 | 0% (inactive) | 6.89% (inactive)
8 | COc1ccc(CCNc2oc(COc3ccc(F)cc3)nc2C#N)cc1 | 164% (inactive) | 76.2% (inactive) | 93.7% (inactive) | 2.54% (inactive) | 91.1 | 93.7 | -4.73% (inactive) | 1.27% (inactive)
9 | COC(=O)c1sccc1NC(=O)c1ccco1 | 109% (inactive) | 92.3% (inactive) | 96.3% (inactive) | -5.95% (inactive) | 102 | 96.3 | -6.71% (inactive) | 7.27% (inactive)
10 | CCC1CCCCN1C(=O)C1CC(c2cc(Cl)c(OC)cc2OC)=NO1 (stereo unspecified) | 86% (inactive) | 89.7% (inactive) | 96.6% (inactive) | -4.29% (inactive) | 101 | 96.6 | -2.86% (inactive) | -3.77% (inactive)
11 | CCOC(=O)C1CCCN(CC(=O)NC2CC2)C1 (stereo unspecified) | 112% (inactive) | 96.6% (inactive) | 88.2% (inactive) | -1.56% (inactive) | 89.7 | 88.2 | -7.16% (inactive) | -2.91% (inactive)
12 | COc1cccc(N2C(=O)N(c3ccccc3Cl)C3CS(=O)(=O)CC32)c1 (stereo unspecified) | 93% (inactive) | 106% (inactive) | 98% (inactive) | 9.28% (inactive) | 88.7 | 98 | -6.71% (inactive) | 3.45% (inactive)
13 | COc1ccc2cc3cc(C(=O)NCC4CCCO4)oc3nc2c1 (stereo unspecified) | 128% (inactive) | 84.8% (inactive) | 88.1% (inactive) | 4.77% (inactive) | 83.4 | 88.1 | 1.69% (inactive) | 3.44% (inactive)
14 | CC(C)N(Cc1nc(-c2ccccc2)no1)C(=O)CCCN1C(=O)c2ccccc2C1=O | 104% (inactive) | 112% (inactive) | 97.9% (inactive) | 15.7% (inactive) | 82.2 | 97.9 | -3.12% (inactive) | 0.98% (inactive)
15 | CN1CC=C2C(C#N)=C(N)C(C#N)(C#N)C(Cc3ccccc3)C2C1 (stereo unspecified) | 85% (inactive) | 69% (inactive) | 84.6% (inactive) | -2.88% (inactive) | 87.5 | 84.6 | -8.22% (inactive) | -7.26% (inactive)
16 | O=C(Nc1ccc(N2CCCC2)cc1)c1cccc(F)c1 | 134% (inactive) | 51.7% (inactive) | 25.8% (active) | -24.6% (inactive) | 50.3 | 25.8 | -0.78% (inactive) | -0.82% (inactive)
17 | CCOc1cc2[nH]c(=O)n(CCC(=O)NCCc3ccc(OC)c(OC)c3)c(=O)c2cc1OCC | 103% (inactive) | 75.4% (inactive) | 96.8% (inactive) | 17.1% (inactive) | 79.7 | 96.8 | -3.38% (inactive) | -0.98% (inactive)
18 | O=C(O)c1cccc(NC(=O)C23CC4CC(C2)CC(n2cnc(Cl)n2)(C4)C3)c1 | 122% (inactive) | 105% (inactive) | 96.9% (inactive) | 5.78% (inactive) | 91.1 | 96.9 | -1.95% (inactive) | 0.98% (inactive)
19 | Cc1cc(N2C(=O)CC(N3CCN(c4ccc(C(=O)c5cccs5)cc4)CC3)C2=O)no1 (stereo unspecified) | 96% (inactive) | 87.4% (inactive) | 87.6% (inactive) | -4.99% (inactive) | 92.6 | 87.6 | -3.42% (inactive) | 13.6% (inactive)
20 | CCN(CC)CCCN1C(=O)C(O)=C(C(C)=O)C1c1cccc(OC)c1 (stereo unspecified) | 97% (inactive) | 101% (inactive) | 93% (inactive) | 5.69% (inactive) | 87.3 | 93 | -3.51% (inactive) | -2.73% (inactive)
21 | Cc1ccc(NC(=O)CN(C)S(=O)(=O)c2cccc3nsnc23)cc1Cl | 103% (inactive) | 83.3% (inactive) | 84.5% (inactive) | -7.79% (inactive) | 92.2 | 84.5 | 1.76% (inactive) | -3.09% (inactive)
22 | CCC(C)C(NC(=O)OC(C)(C)C)C(=O)NC(CC(C)C)C(N)=O (stereo not drawn) (Boc-Ile-Leu-NH2; configuration not given here) | 109% (inactive) | 114% (inactive) | 98.9% (inactive) | 9.78% (inactive) | 89.1 | 98.9 | -2.73% (inactive) | -1.8% (inactive)
23 | CCc1nnc(SCC(=O)NC2CCCCC2)nc1CC | 94% (inactive) | 92.5% (inactive) | 97.9% (inactive) | 13.1% (inactive) | 84.8 | 97.9 | -4.29% (inactive) | -7.7% (inactive)
24 | O=C(c1c(Cl)nc2sccn12)N(C(=O)c1c(Cl)nc2sccn12)c1ccc(Cl)cn1 | 131% (inactive) | 43.6% (inactive) | 70.8% (inactive) | -7.89% (inactive) | 78.7 | 70.8 | -3.38% (inactive) | 3.11% (inactive)
25 | CCn1cc(C(=O)O)c(=O)c2ccc(C)nc21 | 106% (inactive) | 92.1% (inactive) | 101% (inactive) | 0.53% (inactive) | 100 | 101 | -0.78% (inactive) | -3.83% (inactive)
26 | Clc1ccc2c(c1)[C@H]1OCC[C@H]1[C@@H](c1ccco1)N2 | 104% (inactive) | 89.6% (inactive) | 86% (inactive) | 0.43% (inactive) | 85.6 | 86 | -0.13% (inactive) | -5.83% (inactive)
27 | COC(=O)c1[nH]c2ccc(C)cc2c1NC(=O)CN1CCN(C(=O)c2ccccc2)CC1 | 130% (inactive) | 94% (inactive) | 78.4% (inactive) | 33.4% (inactive) | 44.9 | 78.4 | -4.67% (inactive) | -0.36% (inactive)
